{
  "source": "ChEMBL document CHEMBL4513216",
  "about": "“Probing the Open Global Health Chemical Diversity Library for Multistage-Active Starting Points for Next-Generation Antimalarials” (ACS Infect Dis, 2020)",
  "assay": "Toxicity liver stage against HepG2, at 10uM",
  "assay_type": "cell-based",
  "design": "test concentration 10 uM, cell line HepG2-A16-CD81EGFP",
  "conditions": "human, HepG2-A16-CD81EGFP cells; read-out: INHIBITION",
  "in_short": "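Uninfected HepG2-A16-CD81EGFP cells, 3 × 10^3 per well, 1536-well, plated on prespotted compound at 10 μM final, parasite-free screening media added to match infected plates; puromycin 10 μM positive, DMSO 0.5% negative; run in parallel with 48 h PbLuc assay at 37 °C, 5% CO2; viability by CellTiter-Glo luminescence, normalized to controls.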",
  "data": [
    {"smiles": "O=C(c1cc(-c2cccs2)nc2ccccc12)N1CCN(CCO)CC1", "values": [
      {"measurement": "cytotoxicity at 10 µM", "value": -53.2, "unit": "%"}
    ]},
    {"smiles": "Cc1csc(C(=O)NCCN2CCC(c3cccs3)CC2)c1", "values": [
      {"measurement": "cytotoxicity at 10 µM", "value": 2.03, "unit": "%"}
    ]},
    {"smiles": "Cc1oncc1C(=O)NCC1(O)CCc2ccccc2C1", "note": "(stereo not given)", "values": [
      {"measurement": "cytotoxicity at 10 µM", "value": -6.29, "unit": "%"}
    ]},
    {"smiles": "O=C(c1ccco1)N1CC[C@@H]2O[C@@H](COCC3CCOCC3)CC[C@@H]21", "values": [
      {"measurement": "cytotoxicity at 10 µM", "value": 1.95, "unit": "%"}
    ]},
    {"smiles": "CCn1ncc2c1C(COC)CN(Cc1cnn(C)c1)C2", "note": "(stereo not given)", "values": [
      {"measurement": "cytotoxicity at 10 µM", "value": 1.49, "unit": "%"}
    ]},
    {"smiles": "CO[C@H]1CN(Cc2ccccc2F)[C@@H]2CCCO[C@H]12", "values": [
      {"measurement": "cytotoxicity at 10 µM", "value": -0.0925, "unit": "%"}
    ]},
    {"smiles": "COc1ccc(C2SCC(=O)Nc3ccsc32)cc1", "note": "(stereo not given)", "values": [
      {"measurement": "cytotoxicity at 10 µM", "value": 10.5, "unit": "%"}
    ]},
    {"smiles": "CCOC1(C)C(=O)c2ccccc2N1Nc1ccccc1C(=O)CC", "note": "(stereo not given)", "values": [
      {"measurement": "cytotoxicity at 10 µM", "value": 12.9, "unit": "%"}
    ]},
    {"smiles": "COc1cc(C(=O)NCC2(N(C)C)CCN(C)CC2)c2ccccc2n1", "values": [
      {"measurement": "cytotoxicity at 10 µM", "value": -0.356, "unit": "%"}
    ]},
    {"smiles": "Cc1csc(Nc2cc(C3CN(c4ccncn4)C3)nc(C)n2)n1", "values": [
      {"measurement": "cytotoxicity at 10 µM", "value": 11.6, "unit": "%"}
    ]},
    {"smiles": "CNc1ncc(CN2CCC(CCc3ccccc3)CC2)cn1", "values": [
      {"measurement": "cytotoxicity at 10 µM", "value": 5.19, "unit": "%"}
    ]},
    {"smiles": "Cc1nc(C2CN(Cc3scnc3C)CCO2)cc(N(C)C)n1", "note": "(stereo not given)", "values": [
      {"measurement": "cytotoxicity at 10 µM", "value": -12.3, "unit": "%"}
    ]},
    {"smiles": "Cn1cncc1CN1CCCC1c1cncc(Oc2ccc(F)cc2)n1", "note": "(stereo not given)", "values": [
      {"measurement": "cytotoxicity at 10 µM", "value": -17.3, "unit": "%"}
    ]},
    {"smiles": "Cc1noc(C)c1-c1ccnc(C2CCNCC2)c1", "values": [
      {"measurement": "cytotoxicity at 10 µM", "value": -8.41, "unit": "%"}
    ]},
    {"smiles": "Cc1cc(C)nc(N2CCCC(c3cccc(-n4ccnc4)n3)C2)n1", "note": "(stereo not given)", "values": [
      {"measurement": "cytotoxicity at 10 µM", "value": -0.252, "unit": "%"}
    ]},
    {"smiles": "Nc1cc(CCC2CN(Cc3ccc4c(c3)OCCO4)CCO2)ccn1", "note": "(stereo not given)", "values": [
      {"measurement": "cytotoxicity at 10 µM", "value": 15.8, "unit": "%"}
    ]},
    {"smiles": "Cc1cc(C)c(CN2CCCC23Cc2ccccc2CNC3=O)c(C)c1", "note": "(stereo not given)", "values": [
      {"measurement": "cytotoxicity at 10 µM", "value": 10.8, "unit": "%"}
    ]},
    {"smiles": "Cc1cc(C(=O)NCCc2nc3c(s2)CCCC3)n(C)n1", "values": [
      {"measurement": "cytotoxicity at 10 µM", "value": 20.5, "unit": "%"}
    ]},
    {"smiles": "CN(C)C1(C(=O)NC2CCC(Oc3ccccc3C#N)CC2)CCC1", "note": "(stereo not given)", "values": [
      {"measurement": "cytotoxicity at 10 µM", "value": 9.92, "unit": "%"}
    ]},
    {"smiles": "COC(=O)CCN(C)C(=O)c1ccc(-c2cscn2)cc1", "values": [
      {"measurement": "cytotoxicity at 10 µM", "value": -7.29, "unit": "%"}
    ]},
    {"smiles": "CC(C)OCc1ccccc1CNC(=O)C(C)(C)C", "values": [
      {"measurement": "cytotoxicity at 10 µM", "value": -8.11, "unit": "%"}
    ]},
    {"smiles": "CSCCC(=O)N1CCN(CC(C)O)CC1", "note": "(stereo not given)", "values": [
      {"measurement": "cytotoxicity at 10 µM", "value": -5.64, "unit": "%"}
    ]},
    {"smiles": "NC(=O)c1cncc(N2CCN(Cc3ccc(F)cc3Cl)CC2)n1", "values": [
      {"measurement": "cytotoxicity at 10 µM", "value": 11.8, "unit": "%"}
    ]},
    {"smiles": "CC(NC(=O)NC1CCN(Cc2ccncc2)CC1)c1ccccc1F", "note": "(stereo not given)", "values": [
      {"measurement": "cytotoxicity at 10 µM", "value": -17.8, "unit": "%"}
    ]},
    {"smiles": "CCC1CCCN(Cc2nc3ccccc3c(=O)[nH]2)C1", "note": "(stereo not given)", "values": [
      {"measurement": "cytotoxicity at 10 µM", "value": -46, "unit": "%"}
    ]},
    {"smiles": "COc1ccccc1CN(Cc1cccs1)S(=O)(=O)N(C)C(C)C", "values": [
      {"measurement": "cytotoxicity at 10 µM", "value": -46.7, "unit": "%"}
    ]},
    {"smiles": "Cc1ccc(CN(CC(=O)NC2CCOCC2)c2ccc(F)cc2)o1", "values": [
      {"measurement": "cytotoxicity at 10 µM", "value": 1.55, "unit": "%"}
    ]},
    {"smiles": "O=C(CCc1nc(-c2ccsc2)no1)NCC1CCN(C2CC2)C1", "note": "(stereo not given)", "values": [
      {"measurement": "cytotoxicity at 10 µM", "value": 3.23, "unit": "%"}
    ]},
    {"smiles": "CC(NCCNS(=O)(=O)c1cccc(Cl)c1)C1CCOCC1", "note": "(stereo not given)", "values": [
      {"measurement": "cytotoxicity at 10 µM", "value": -1.6, "unit": "%"}
    ]},
    {"smiles": "O=C(Nc1ccccn1)NC1CCN(c2ccccc2OC(F)F)C1", "note": "(stereo not given)", "values": [
      {"measurement": "cytotoxicity at 10 µM", "value": 11.7, "unit": "%"}
    ]},
    {"smiles": "O=C(c1ccc(F)cc1Cl)N1CCn2c(nnc2C(F)(F)F)C1", "values": [
      {"measurement": "cytotoxicity at 10 µM", "value": -6.7, "unit": "%"}
    ]},
    {"smiles": "CCc1ccc(C2CCCCCN2C(=O)CNC(=O)NC2CC2)o1", "note": "(stereo not given)", "values": [
      {"measurement": "cytotoxicity at 10 µM", "value": 0.0456, "unit": "%"}
    ]},
    {"smiles": "CN(c1ccc(CNC(=O)c2ccc(O)nc2)cc1)C1CCCCC1", "values": [
      {"measurement": "cytotoxicity at 10 µM", "value": -0.77, "unit": "%"}
    ]},
    {"smiles": "CCc1cnc(CN(C)C(=O)NC2CCN(C)C2=O)s1", "note": "(stereo not given)", "values": [
      {"measurement": "cytotoxicity at 10 µM", "value": -0.786, "unit": "%"}
    ]},
    {"smiles": "Cc1nn(C)c(N(C)C)c1CNCc1cccc(Cl)c1", "values": [
      {"measurement": "cytotoxicity at 10 µM", "value": -8.27, "unit": "%"}
    ]},
    {"smiles": "N#CCCN(C(=O)CN1CCCC1c1ccccc1Cl)c1ccccc1", "note": "(stereo not given)", "values": [
      {"measurement": "cytotoxicity at 10 µM", "value": 8.22, "unit": "%"}
    ]},
    {"smiles": "COCc1nc2cc(NCc3cc[nH]n3)ccc2o1", "values": [
      {"measurement": "cytotoxicity at 10 µM", "value": 6.7, "unit": "%"}
    ]},
    {"smiles": "Cc1nn(C)c(C)c1OCC(=O)NCC(O)Cc1ccccc1", "note": "(stereo not given)", "values": [
      {"measurement": "cytotoxicity at 10 µM", "value": -3.81, "unit": "%"}
    ]},
    {"smiles": "CCN(CC)C(=O)N1CCN(C(=O)C2CCCc3[nH]ncc32)CC1", "note": "(stereo not given)", "values": [
      {"measurement": "cytotoxicity at 10 µM", "value": -2.3, "unit": "%"}
    ]},
    {"smiles": "CC(NC(=O)N(C)Cc1cccc(OC(F)F)c1)c1nncn1C", "note": "(stereo not given)", "values": [
      {"measurement": "cytotoxicity at 10 µM", "value": -2.69, "unit": "%"}
    ]},
    {"smiles": "Cc1ccc(C(=O)Nc2cc(C(N)=O)ccc2N2CCCCC2)cc1F", "values": [
      {"measurement": "cytotoxicity at 10 µM", "value": 2.13, "unit": "%"}
    ]},
    {"smiles": "CC(C)NC(=O)CCN1CCC(C(=O)c2cc(F)ccc2F)CC1", "values": [
      {"measurement": "cytotoxicity at 10 µM", "value": -25, "unit": "%"}
    ]},
    {"smiles": "COCc1ccccc1CNC(=O)CN1CCC2(CCOC2)C1", "note": "(stereo not given)", "values": [
      {"measurement": "cytotoxicity at 10 µM", "value": -61, "unit": "%"}
    ]},
    {"smiles": "COc1ccc(C(C)Nc2cnn(C)c(=O)c2Cl)cc1OC", "note": "(stereo not given)", "values": [
      {"measurement": "cytotoxicity at 10 µM", "value": 18.7, "unit": "%"}
    ]},
    {"smiles": "CCC(NC(=O)NCc1cccc(N(C)C)n1)c1nccs1", "note": "(stereo not given)", "values": [
      {"measurement": "cytotoxicity at 10 µM", "value": 23.3, "unit": "%"}
    ]},
    {"smiles": "O=C(c1cncc(Br)c1)N1CCCc2ccc(F)cc21", "values": [
      {"measurement": "cytotoxicity at 10 µM", "value": -1.01, "unit": "%"}
    ]},
    {"smiles": "CCOc1cc(CNC(C)c2sccc2C)ccn1", "note": "(stereo not given)", "values": [
      {"measurement": "cytotoxicity at 10 µM", "value": -8.14, "unit": "%"}
    ]},
    {"smiles": "O=S(=O)(Cc1ccc(F)cc1)NCc1nnc2n1CCC2", "values": [
      {"measurement": "cytotoxicity at 10 µM", "value": 3.82, "unit": "%"}
    ]},
    {"smiles": "CC(NC(=O)NCCc1cnn(C)c1)c1ccc(Cl)s1", "note": "(stereo not given)", "values": [
      {"measurement": "cytotoxicity at 10 µM", "value": -2.47, "unit": "%"}
    ]},
    {"smiles": "CC(=O)N1CCC(NS(=O)(=O)c2cccnc2)CC1", "values": [
      {"measurement": "cytotoxicity at 10 µM", "value": -2.73, "unit": "%"}
    ]},
    {"smiles": "N#Cc1ccc(NC2CCN(c3ncccn3)CC2)cc1C(F)(F)F", "values": [
      {"measurement": "cytotoxicity at 10 µM", "value": 27.5, "unit": "%"}
    ]},
    {"smiles": "COCCNC(=O)C[C@@H]1COC[C@H]2CN(C(=O)C3CCOCC3)C[C@@H]12", "values": [
      {"measurement": "cytotoxicity at 10 µM", "value": -94.8, "unit": "%"}
    ]},
    {"smiles": "COc1cc(N2CCN(CC3CC3)c3nc(C)ccc3C2)ncn1", "values": [
      {"measurement": "cytotoxicity at 10 µM", "value": -101, "unit": "%"}
    ]},
    {"smiles": "O=C1NC2(CCN(Cc3ccccc3Cl)CC2)CC1c1ccccc1", "note": "(stereo not given)", "values": [
      {"measurement": "cytotoxicity at 10 µM", "value": -49.2, "unit": "%"}
    ]},
    {"smiles": "CN1CCC(N(C)CCC(=O)N2CCC(Oc3ccc(Cl)cc3)CC2)C1", "note": "(stereo not given)", "values": [
      {"measurement": "cytotoxicity at 10 µM", "value": 7.04, "unit": "%"}
    ]}
  ]
}
